Data set [1] can be described thus: Volume of distribution at steady state in Sprague-Dawley rat at 2 mg/kg, iv administered as single dose. Type of data set: ADME, organism-based. As to conditions: in vivo, read-out: Vdss. The procedure, abridged:
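Male Sprague-Dawley rats (n=3), single dose. IV 2 mg/kg in 1% DMA/9% Cremophor/90% saline; PO 10 mg/kg in 0.5% CMC-Na. For one compound, IV 10 mg/kg in DMSO/Tween 80/PEG40 and PO 10 mg/kg in 10% DMSO/5% Tween 80/85% saline.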

A short description of data set [2]: Selectivity ratio of IC50 for human SGC7901 cells to IC50 for human EBC1 cells. Type of data set: ADME, cell-based. As to conditions: sgc-7901. The procedure, abridged:
(§1)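 Each cell line was seeded in 96-well plates, then exposed the next day to a range of compound concentrations for 72 h. Growth was read by SRB or MTT assay, and IC50 was fitted by a four-parameter concentration-response curve. Each concentration was run at least in triplicate, in at least 2 experiments. BaF3/TPR-Met are murine pre-B BaF3 cells transfected with TPR-MET cDNA and selected in puromycin.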

A short description of data set [3]: Antiproliferative activity against human Calu3 cells after 72 hrs by SRB or MTT assay. As to conditions: Calu-3, 72 h. Format: functional, cell-based. The procedure, abridged:
(§2)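 Cells seeded, exposed next day to a range of concentrations for 72 h. Growth read by sulforhodamine B or MTT. IC50 from four-parameter concentration-response fit. Each concentration tested at least in triplicate, with at least 2 experiments.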

For data set [4], the target named is Epidermal growth factor receptor (Homo sapiens) (UniProt P00533). As to the kind of experiment: Inhibition of recombinant EGFR (unknown origin) using poly (Glu, Tyr) 4:1 as substrate at 1000 nM incubated for 60 mins by ELISA relative to control. The gist of the method: (§3)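 Recombinant tyrosine kinases assayed on wells precoated with poly(Glu,Tyr)4:1 (20 µg/mL). ATP 10 µmol/L in HEPES pH 7.4 buffer with MgCl2, MnCl2, Na3VO4 and DTT; compound in 1% DMSO, 1% DMSO as control. Reaction 60 min at 37 °C. Phosphotyrosine detected with PY99 and HRP anti-mouse, o-phenylenediamine, A490. Inhibition % relative to control; two experiments.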
In general terms: An ELISA detects its analyte on a solid surface through an enzyme-linked reagent.

Data set [5] addresses Ephrin type-A receptor 2 (Homo sapiens) (UniProt P29317). Put plainly: Inhibition of recombinant EPHA2 (unknown origin) using poly (Glu, Tyr) 4:1 as substrate at 1000 nM incubated for 60 mins by ELISA relative to control. The procedure, abridged: as §3
Data set [6] addresses Hepatocyte growth factor receptor (Canis lupus familiaris) (UniProt Q75ZY9). Put plainly: Inhibition of c-Met in MDCK cells assessed as inhibition of HGF-induced branching morphogenesis at 0.4 to 10 nM after 5 days by microscopic analysis. Type of data set: cell-based. The gist of the method:
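MDCK cells (2×10^4/mL) mixed 1:1 with collagen I and gelled 60 min at 37 °C. HGF (100 ng/mL) added with or without compound at various concentrations in growth medium. Medium renewed every 2 d; branching imaged by microscopy after 5 d. Three independent experiments.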

Data set [7] in a line: Selectivity ratio of IC50 for human SPCA1 cells to IC50 for human MKN45 cells. Type of data set: ADME, cell-based. As to conditions: SPCA1 cells versus MKN45 cells.
A short description of data set [8]: Selectivity ratio of IC50 for human PANC1 cells to IC50 for human EBC1 cells. Format: ADME, cell-based. As to conditions: panc-1. The gist of the method: as §1
Data set [9] is described as follows: Antiproliferative activity against human SMMC7721 cells after 72 hrs by SRB or MTT assay. Type of data set: functional, cell-based. As to conditions: SMMC-7721, 72 h. The procedure, abridged: as §2
(In general: Formazan colour is commonly taken as a measure of viable cells.)

Another data set has as its system MKN-45. As to the kind of experiment: Antitumor activity against human MKN45 cells xenografted in po dosed athymic nude mouse assessed as tumor growth inhibition administered bid for 21 days measured twice a week during compound dosing. Format: functional, organism-based. The procedure, abridged: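 Nude mice bearing s.c. tumours. Cells were first grown s.c. to 700–800 mm³, then 1.5 mm³ fragments were transplanted s.c. into the right flank. Mice were randomised at 100–200 mm³ (n=6 treated, n=12 vehicle) and dosed orally twice daily for 21 days. Caliper measurement twice weekly; TV = length×width²/2. TGI taken on the final day versus vehicle; Student's t test.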
(In general: In xenograft studies the graft and the host belong to different species.)

Data set [10] is described as follows: AUC (0 to infinity) in Sprague-Dawley rat at 10 mg/kg, po administered as single dose. Format: ADME, organism-based. The arrangement: dose 10 mg/kg, route oral, time infinity. As to conditions: in vivo.
Data set [11] can be described thus: Selectivity ratio of IC50 for human SNU16 cells to IC50 for human EBC1 cells. Type of data set: ADME, cell-based. As to conditions: snu-16.
In data set [12] the target is Insulin-like growth factor 1 receptor (Homo sapiens) (UniProt P08069). As to the kind of experiment: Inhibition of recombinant IGF1R (unknown origin) using poly (Glu, Tyr) 4:1 as substrate at 1000 nM incubated for 60 mins by ELISA relative to control. The procedure, abridged: as §3
A short description of data set [13]: Selectivity ratio of IC50 for human Calu3 cells to IC50 for human EBC1 cells. Type of data set: ADME, cell-based. As to conditions: calu-3. The procedure, abridged:
(§4)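 Both IC50s in each ratio come from one proliferation assay. Cells were seeded and exposed the next day to a range of concentrations for 72 h, then read by SRB or MTT. IC50s were fitted by four-parameter concentration–response, with each concentration at least in triplicate and at least 2 experiments. BaF3/TPR-Met is murine pre-B BaF3 transfected with TPR-MET and puromycin-selected.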

Data set [14] has as its target Ephrin type-B receptor 2 (Homo sapiens) (UniProt P29323). As to the kind of experiment: Inhibition of recombinant EPHB2 (unknown origin) using poly (Glu, Tyr) 4:1 as substrate at 1000 nM incubated for 60 mins by ELISA relative to control. The procedure, abridged: as §3
Data set [15] is described as follows: Selectivity ratio of IC50 for human HCT116 cells to IC50 for human MKN45 cells. Type of data set: ADME, cell-based. As to conditions: hct-116. The procedure, abridged:
as §4

Data set [16] can be described thus: Antiproliferative activity against human Bel7404 cells after 72 hrs by SRB or MTT assay. As to conditions: BEL-7404, 72 h. Type of data set: functional, cell-based. The gist of the method: as §2
Data set [17] has as its target Tyrosine-protein kinase receptor UFO (Homo sapiens) (UniProt P30530). As to conditions: 1000 nM.
Data set [18] in a line: Selectivity ratio of IC50 for human U87MG cells to IC50 for mouse BAF3 cells expressing TPR-MET. Type of data set: ADME, cell-based.
Data set [19] is described as follows: Half life in Sprague-Dawley rat at 2 mg/kg, iv administered as single dose. Type of data set: ADME, organism-based. As to conditions: in vivo. The procedure, abridged: (§5)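 Male Sprague Dawley rats (n=3), single dose. iv 2 mg/kg in 1% DMA/9% Cremophor/90% saline. po 10 mg/kg in 0.5% CMC-Na. Where iv was 10 mg/kg: 10% DMSO/10% Tween 80/80% (40% PEG40); po in that case in 10% DMSO/5% Tween 80/85% saline.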

Data set [20] is described as follows: Clearance in Sprague-Dawley rat at 2 mg/kg, iv administered as single dose. As to conditions: in vivo. Type of data set: ADME, organism-based. The gist of the method:
as §5

Data set [21] is described as follows: Selectivity ratio of IC50 for human NCI-H460 cells to IC50 for human MKN45 cells. Type of data set: ADME, cell-based. The gist of the method: as §4
Data set [22] has as its target ALK tyrosine kinase receptor (Homo sapiens) (UniProt Q9UM73). Put plainly: Inhibition of recombinant ALK (unknown origin) using poly (Glu, Tyr) 4:1 as substrate at 1000 nM incubated for 60 mins by ELISA relative to control. The procedure, abridged:
as §3

SMILES strings stand for the structures. The source made the active and inactive calls. The rule behind the calls is not given here.

Sequence of Epidermal growth factor receptor (Homo sapiens) (P00533 whole entry): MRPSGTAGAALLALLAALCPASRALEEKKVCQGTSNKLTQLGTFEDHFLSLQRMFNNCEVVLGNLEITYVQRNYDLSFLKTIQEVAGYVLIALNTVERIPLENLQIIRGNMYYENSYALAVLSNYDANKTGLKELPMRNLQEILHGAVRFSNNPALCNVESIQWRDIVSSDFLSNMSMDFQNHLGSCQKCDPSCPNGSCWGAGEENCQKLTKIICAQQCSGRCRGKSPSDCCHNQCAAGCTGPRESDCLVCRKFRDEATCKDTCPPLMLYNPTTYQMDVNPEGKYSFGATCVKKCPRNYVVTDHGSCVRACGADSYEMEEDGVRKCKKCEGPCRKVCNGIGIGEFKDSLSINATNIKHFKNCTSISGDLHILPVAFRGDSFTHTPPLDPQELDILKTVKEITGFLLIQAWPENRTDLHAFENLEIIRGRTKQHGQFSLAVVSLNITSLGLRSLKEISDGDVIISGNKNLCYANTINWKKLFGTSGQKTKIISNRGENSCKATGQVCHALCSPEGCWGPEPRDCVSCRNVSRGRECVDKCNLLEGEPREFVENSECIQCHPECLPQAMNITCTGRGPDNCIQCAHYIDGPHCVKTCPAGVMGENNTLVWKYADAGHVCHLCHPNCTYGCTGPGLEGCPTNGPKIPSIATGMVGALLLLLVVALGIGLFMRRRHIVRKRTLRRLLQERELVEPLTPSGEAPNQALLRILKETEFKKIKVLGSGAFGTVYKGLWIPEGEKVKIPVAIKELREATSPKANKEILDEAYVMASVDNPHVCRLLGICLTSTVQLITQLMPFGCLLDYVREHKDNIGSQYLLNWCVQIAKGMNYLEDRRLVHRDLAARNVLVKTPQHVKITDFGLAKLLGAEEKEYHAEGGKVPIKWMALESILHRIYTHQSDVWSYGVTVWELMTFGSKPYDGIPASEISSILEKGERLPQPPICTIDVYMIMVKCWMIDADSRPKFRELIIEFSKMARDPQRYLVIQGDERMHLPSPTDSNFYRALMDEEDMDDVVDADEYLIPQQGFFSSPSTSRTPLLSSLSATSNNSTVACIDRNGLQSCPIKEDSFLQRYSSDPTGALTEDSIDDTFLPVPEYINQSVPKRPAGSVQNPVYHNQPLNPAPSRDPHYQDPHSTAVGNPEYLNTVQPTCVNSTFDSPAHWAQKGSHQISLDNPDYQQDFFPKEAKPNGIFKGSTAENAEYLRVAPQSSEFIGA
Sequence of Hepatocyte growth factor receptor (Canis lupus familiaris) (Q75ZY9 whole entry): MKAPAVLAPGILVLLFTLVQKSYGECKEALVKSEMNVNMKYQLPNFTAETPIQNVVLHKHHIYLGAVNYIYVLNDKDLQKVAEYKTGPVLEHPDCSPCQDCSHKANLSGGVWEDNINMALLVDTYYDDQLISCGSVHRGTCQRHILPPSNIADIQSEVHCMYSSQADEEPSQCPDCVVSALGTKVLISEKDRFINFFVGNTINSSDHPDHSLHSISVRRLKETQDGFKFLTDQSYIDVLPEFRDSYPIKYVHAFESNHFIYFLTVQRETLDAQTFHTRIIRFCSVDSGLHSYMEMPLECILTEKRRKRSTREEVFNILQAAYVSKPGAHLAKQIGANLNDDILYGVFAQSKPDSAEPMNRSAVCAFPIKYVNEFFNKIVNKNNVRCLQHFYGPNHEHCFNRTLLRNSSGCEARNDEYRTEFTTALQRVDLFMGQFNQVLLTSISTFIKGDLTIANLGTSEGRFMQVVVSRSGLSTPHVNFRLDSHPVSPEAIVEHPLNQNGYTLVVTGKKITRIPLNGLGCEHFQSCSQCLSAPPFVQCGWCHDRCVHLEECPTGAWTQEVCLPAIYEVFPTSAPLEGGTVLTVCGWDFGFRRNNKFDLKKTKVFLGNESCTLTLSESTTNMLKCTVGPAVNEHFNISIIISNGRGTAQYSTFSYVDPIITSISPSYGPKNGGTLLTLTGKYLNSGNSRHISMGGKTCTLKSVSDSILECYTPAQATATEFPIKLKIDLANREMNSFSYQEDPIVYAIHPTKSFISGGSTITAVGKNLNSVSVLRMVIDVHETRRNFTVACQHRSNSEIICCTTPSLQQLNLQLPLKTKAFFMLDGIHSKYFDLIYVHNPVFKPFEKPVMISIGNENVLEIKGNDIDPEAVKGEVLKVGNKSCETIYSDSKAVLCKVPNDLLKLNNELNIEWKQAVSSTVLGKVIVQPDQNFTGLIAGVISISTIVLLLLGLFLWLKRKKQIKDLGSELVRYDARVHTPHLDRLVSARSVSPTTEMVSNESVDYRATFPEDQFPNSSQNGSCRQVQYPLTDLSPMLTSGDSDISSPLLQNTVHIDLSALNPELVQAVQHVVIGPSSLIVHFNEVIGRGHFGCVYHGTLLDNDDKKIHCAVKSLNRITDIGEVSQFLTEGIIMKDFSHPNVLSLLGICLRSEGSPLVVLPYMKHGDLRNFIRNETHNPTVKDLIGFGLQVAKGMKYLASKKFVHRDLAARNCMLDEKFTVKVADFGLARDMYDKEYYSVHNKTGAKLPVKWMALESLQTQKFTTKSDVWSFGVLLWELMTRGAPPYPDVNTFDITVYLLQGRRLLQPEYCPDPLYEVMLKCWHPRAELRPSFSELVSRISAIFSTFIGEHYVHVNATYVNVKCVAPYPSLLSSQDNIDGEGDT
Sequence of Ephrin type-A receptor 2 (Homo sapiens) (P29317 whole entry): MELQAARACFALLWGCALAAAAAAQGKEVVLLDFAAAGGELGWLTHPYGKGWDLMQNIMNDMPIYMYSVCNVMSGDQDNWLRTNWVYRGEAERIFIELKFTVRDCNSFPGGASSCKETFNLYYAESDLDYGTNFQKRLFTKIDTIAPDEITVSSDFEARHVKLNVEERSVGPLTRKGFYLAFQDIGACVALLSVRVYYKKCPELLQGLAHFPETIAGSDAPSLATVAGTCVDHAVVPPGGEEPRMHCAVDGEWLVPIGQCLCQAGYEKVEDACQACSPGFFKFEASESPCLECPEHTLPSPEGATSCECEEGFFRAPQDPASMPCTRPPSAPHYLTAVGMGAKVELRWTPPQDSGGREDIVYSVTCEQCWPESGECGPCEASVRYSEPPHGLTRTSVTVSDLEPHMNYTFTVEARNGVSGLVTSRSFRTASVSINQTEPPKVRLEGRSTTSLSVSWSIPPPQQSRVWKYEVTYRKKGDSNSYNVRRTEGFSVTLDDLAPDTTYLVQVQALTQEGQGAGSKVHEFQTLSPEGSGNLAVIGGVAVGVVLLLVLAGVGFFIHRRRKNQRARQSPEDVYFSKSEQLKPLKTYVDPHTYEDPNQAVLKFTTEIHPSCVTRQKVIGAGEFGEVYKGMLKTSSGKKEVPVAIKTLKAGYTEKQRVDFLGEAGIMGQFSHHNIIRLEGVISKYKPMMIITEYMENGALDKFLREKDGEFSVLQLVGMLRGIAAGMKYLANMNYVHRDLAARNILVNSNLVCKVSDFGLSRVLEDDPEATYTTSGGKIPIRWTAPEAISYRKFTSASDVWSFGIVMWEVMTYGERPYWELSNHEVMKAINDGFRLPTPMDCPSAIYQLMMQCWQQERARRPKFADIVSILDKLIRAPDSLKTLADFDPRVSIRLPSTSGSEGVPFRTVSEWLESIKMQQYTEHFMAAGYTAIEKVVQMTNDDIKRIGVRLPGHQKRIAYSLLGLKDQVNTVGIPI
Sequence of Tyrosine-protein kinase receptor UFO (Homo sapiens) (P30530 whole entry): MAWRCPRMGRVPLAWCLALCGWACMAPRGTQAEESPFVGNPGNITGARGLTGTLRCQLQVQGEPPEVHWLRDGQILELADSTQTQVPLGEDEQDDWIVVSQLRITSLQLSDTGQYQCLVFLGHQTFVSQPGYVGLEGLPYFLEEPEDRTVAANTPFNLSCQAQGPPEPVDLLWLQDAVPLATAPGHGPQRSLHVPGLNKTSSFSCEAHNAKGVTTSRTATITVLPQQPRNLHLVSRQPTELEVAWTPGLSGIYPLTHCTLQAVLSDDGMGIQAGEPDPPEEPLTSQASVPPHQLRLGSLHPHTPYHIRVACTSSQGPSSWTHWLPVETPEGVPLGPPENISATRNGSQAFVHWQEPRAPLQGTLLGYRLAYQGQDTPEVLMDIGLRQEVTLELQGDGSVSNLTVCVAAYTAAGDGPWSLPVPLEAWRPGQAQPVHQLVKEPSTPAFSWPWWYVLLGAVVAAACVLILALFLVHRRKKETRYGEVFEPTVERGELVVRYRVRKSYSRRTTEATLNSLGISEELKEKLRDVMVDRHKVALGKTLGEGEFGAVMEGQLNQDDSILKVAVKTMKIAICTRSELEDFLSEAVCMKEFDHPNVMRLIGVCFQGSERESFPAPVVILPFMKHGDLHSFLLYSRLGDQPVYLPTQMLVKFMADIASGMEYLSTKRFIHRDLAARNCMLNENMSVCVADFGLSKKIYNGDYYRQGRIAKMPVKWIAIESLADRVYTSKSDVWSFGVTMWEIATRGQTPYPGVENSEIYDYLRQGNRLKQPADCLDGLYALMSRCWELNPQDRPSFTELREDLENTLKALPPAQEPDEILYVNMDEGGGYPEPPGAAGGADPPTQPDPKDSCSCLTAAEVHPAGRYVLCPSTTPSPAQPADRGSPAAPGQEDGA

As to `Fc1ccc(-c2cnc3nnc(C(F)(F)c4ccc5ncccc5c4)n3n2)cc1`, in data set [1], the Vd stood at 4.89 L/kg. The Ratio IC50 in data set [2] was greater than 10000; in data set [8] it was 10000; in data set [11] it was 10000; in [13], greater than 10000; in [15] it was 10000; in data set [18], 10000. For the same compound, in [21], the “Ratio IC50” value worked out at 10000. Further, the IC50 in data set [3], in [9] and in data set [16] was greater than 10 µM in each case. Further, the inhibition was determined as 33.2% in [4]; 6.1% in data set [5]; 0.4% in [12]; 8.5% in [14]; 36% in [17]; 2.1% in data set [22]. Moreover, the inhibition result in data set [6] is “Active”. Besides, in data set [7], the selectivity ratio was greater than 10000. Moreover, in the data set on MKN-45, the TGI result was “Dose-dependent effect”. Moreover, the AUC(0-inf) in data set [10] was 2380 ng·h/mL. The same compound had a half-life in data set [19] of 73.8 min. In addition, the clearance in data set [20] was 47.2 mL/min/kg.

As a reminder, the IC50 is the concentration needed to halve the response being measured. Low readings indicate greater potency in that assay, high ones weaker potency in that assay. For orientation: inhibition means how much of the control response was suppressed. What is called AUC(0-inf) is total exposure, with the tail of the curve extrapolated. A high value points to more exposure. By half-life is commonly meant how long it takes for the measured level to halve. A higher half-life goes with slow loss. The term clearance denotes the rate of elimination divided by the concentration. Lower therefore signals inefficient removal.
